Results from ChEMBL document CHEMBL1141790, “Sodwanone S, a triterpene from the marine sponge Axinella weltneri” (J Nat Prod, 2005).
Converted amounts (≈) assume the structure as drawn.

Legend:
Format in all cases: functional, cell-based
[1] = Cytotoxicity against human IGROV cells by SRB assay
Outline: (§1)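 Compounds were run across a panel of 13 human tumor cell lines. Potency is expressed as IC50 in μg/mL.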

[2] = Cytotoxicity against human ecteinascidin-743-resistant IGROV cells by SRB assay; outline: as §1
SK-BR-3 = assay: Cytotoxicity against human SKBR3 cells by SRB assay; outline: as §1
SK-MEL-28 = assay: Cytotoxicity against human SK-MEL-28 cells by SRB assay; outline: as §1
LNCaP = assay: Cytotoxicity against human LNCAP cells by SRB assay; outline: as §1
A549 = assay: Cytotoxicity against human A549 cells by SRB assay; outline: as §1
PANC-1 = assay: Cytotoxicity against human PANC1 cells by SRB assay; outline: as §1
HT-29 = assay: Cytotoxicity against human HT-29 cells by SRB assay; outline: as §1
LoVo [3] = assay: Cytotoxicity against human LoVo cells by SRB assay; outline: as §1
LoVo [4] = assay: Cytotoxicity against human doxorubicin-resistant LoVo cells by SRB assay; outline: as §1
HeLa [5] = assay: Cytotoxicity against human HeLa cells by SRB assay; outline: as §1
HeLa [6] = assay: Cytotoxicity against human aplidine-resistant HeLa cells by SRB assay; outline: as §1
DU-145 = assay: Cytotoxicity against human DU145 cells by SRB assay; outline: as §1

Structure (SMILES)	IC50 [1]	IC50 [2]	IC50 (SK-BR-3)	IC50 (SK-MEL-28)	IC50 (LNCaP)	IC50 (A549)	IC50 (PANC-1)	IC50 (HT-29)	IC50 (LoVo [3])	IC50 (LoVo [4])	IC50 (HeLa [5])	IC50 (HeLa [6])	IC50 (DU-145)
C[C@H]1CC[C@@H]2OC(C)(C)[C@@H](O)CC=C2[C@@]1(C)CC[C@H]1[C@]2(C)CCC(=O)C(C)(C)O[C@H]2CC[C@]1(C)O [SODWANONE S]	> 10 µg/mL	4.7 µg/mL (≈ 9.58 µM)	3.8 µg/mL (≈ 7.74 µM)	6.5 µg/mL (≈ 13.2 µM)	5 µg/mL (≈ 10.2 µM)	> 10 µg/mL	4.1 µg/mL (≈ 8.35 µM)	> 10 µg/mL	6.9 µg/mL (≈ 14.1 µM)	3.3 µg/mL (≈ 6.72 µM)	> 10 µg/mL	> 10 µg/mL	> 10 µg/mL
CC1=C(CC[C@@H]2[C@@]3(CC[C@@H]4OC(C)(C)C(=O)CC[C@]42C)CO3)[C@@]2(C)CCC(=O)C(C)(C)C2=C(O)C1=O [SODWANONE G]	5 µg/mL (≈ 10 µM)	2.7 µg/mL (≈ 5.41 µM)	> 10 µg/mL	> 10 µg/mL	4.3 µg/mL (≈ 8.62 µM)	> 10 µg/mL	3.1 µg/mL (≈ 6.22 µM)	> 10 µg/mL	> 10 µg/mL	2.7 µg/mL (≈ 5.41 µM)	5.4 µg/mL (≈ 10.8 µM)	4.2 µg/mL (≈ 8.42 µM)	> 10 µg/mL
CC1=C(CC[C@H]2[C@]3(C)CCC(=O)C(C)(C)O[C@H]3CC[C@]2(C)O)[C@@]2(C)CCC(=O)C(C)(C)C2=C(O)C1=O [SODWANONE A]	1.7 µg/mL (≈ 3.4 µM)	0.068 µg/mL (≈ 0.136 µM)	> 10 µg/mL	7.5 µg/mL (≈ 15 µM)	3.8 µg/mL (≈ 7.59 µM)	3.5 µg/mL (≈ 6.99 µM)	0.7 µg/mL (≈ 1.4 µM)	> 10 µg/mL	8.5 µg/mL (≈ 17 µM)	0.3 µg/mL (≈ 0.599 µM)	2.1 µg/mL (≈ 4.19 µM)	2.9 µg/mL (≈ 5.79 µM)	1.8 µg/mL (≈ 3.6 µM)
